From ChEMBL document CHEMBL3580561, “Mitigation of Acetylcholine Esterase Activity in the 1,7-Diazacarbazole Series of Inhibitors of Checkpoint Kinase 1” (J Med Chem, 2015)

Columns and labels:
[1] = Clearance in Beagle dog at 1 mg/kg, iv solution at pH 4.5; type: ADME, organism-based, Canis lupus familiaris; conditions: in vivo
[2] = Volume of distribution at steady state in CD1 mouse at 1 mg/kg, iv solution at pH 4.5; type: ADME, organism-based; conditions: in vivo, read-out: Vdss
[3] = Clearance in cynomolgus monkey at 1 mg/kg, iv solution at pH 4.5; type: ADME, organism-based, Macaca fascicularis; conditions: in vivo
[4] = Volume of distribution at steady state in Beagle dog at 1 mg/kg, iv solution at pH 4.5; type: ADME, organism-based, Canis lupus familiaris; conditions: in vivo, read-out: Vdss
[5] = Clearance in Sprague-Dawley rat at 1 mg/kg, iv solution at pH 4.5; type: ADME, organism-based; conditions: in vivo
Mus musculus [6] = test: Toxicity in human HT-29 cells xenografted in NCr nude mouse assessed as body weight change measured after four cycles with 60 mg/kg, ip gemcitabine at four day intervals at 50 mg/kg, po; type: organism-based; conditions: in vivo
Procedure, shortened: (§1)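 NCr nude mice aged 8–12 weeks were inoculated with 5×10^6 HT-29 cells in HEPES-buffered saline:Matrigel 50:50. At 125–250 mm³, tumors were split into volume-matched cohorts (n=5 or 10). Gemcitabine in saline was given i.p., and the inhibitor as an MCT suspension by oral gavage 24 h later. Tumor volume and body weight were monitored. %TGI was derived by linear mixed-effect modeling, with two-way ANOVA/Tukey for p-values.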

[7] = Oral bioavailability in Sprague-Dawley rat at 5 mg/kg suspension at pH 6.5; type: ADME, organism-based; conditions: in vivo
[8] = AUC in cynomolgus monkey at 2 mg/kg, po suspension at pH 6.5; type: ADME, organism-based, Macaca fascicularis; conditions: in vivo
HT-29 [9] = test: Cytotoxicity against human HT-29 cells assessed as 10-fold reduction of gemcitabine IC50 after 72 hrs by Isobologram assay; type: functional; conditions: HT-29, 72 h
Procedure, shortened: (§2)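 HT-29 cells exposed 72 h to a range of gemcitabine concentrations, alone or combined with a range of ChK1 inhibitor concentrations. Viability read by CellTiter-Glo luminescence. […] Synergy assessed by combination index or Bliss independence.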

[10] = Plasma protein binding in Sprague-Dawley rat; type: ADME, cell-free; conditions: read-out: PPB (converted)
HT-29 [11] = test: Cytotoxicity against human HT-29 cells after 72 hrs by CellTiter-Glo luminescent assay; type: functional; conditions: HT-29, 72 h; procedure, shortened: as §2
[12] = Plasma protein binding in Beagle dog; type: ADME, cell-free, Canis lupus familiaris; conditions: read-out: PPB (converted)
Mus musculus [13] = test: (§3) Oral bioavailability in CD1 mouse at 5 mg/kg suspension at pH 6.5; type: ADME, organism-based; conditions: mouse, in vivo, pH 6.5, 5 mg/kg
[14] = Cmax in CD1 mouse at 5 mg/kg, po suspension at pH 6.5; type: ADME, organism-based; parameters: dose 5 mg/kg, route oral; conditions: in vivo
[15] = Cmax in Beagle dog at 2 mg/kg, po suspension at pH 6.5; type: ADME, organism-based, Canis lupus familiaris; parameters: dose 2 mg/kg, route oral; conditions: in vivo
[16] = Plasma protein binding in CD1 mouse; type: ADME, cell-free; conditions: read-out: PPB (converted)
HT-29 [17] = test: Cytotoxicity against human HT-29 cells assessed as 10-fold reduction of gemcitabine IC50 after 72 hrs by Isobologram assay relative to untreated control; type: functional
Procedure, shortened: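 HT-29 cells exposed 72 h to a range of gemcitabine hydrochloride concentrations, alone or combined with varying ChK1 inhibitor concentrations. Viability read by CellTiter-Glo luminescence. […] Synergy judged by combination index or Bliss independence analysis.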

HT-29 [18] = test: Potentiation of gemcitabine-induced anticancer activity in human HT-29 cells xenografted in po treated NCr nude mouse assessed as reduction in tumor volume measured after four cycles with 60 mg/kg, ip gemcitabine at four day intervals; type: functional, organism-based; procedure, shortened: as §1
[19] = Volume of distribution at steady state in Sprague-Dawley rat at 1 mg/kg, iv solution at pH 4.5; type: ADME, organism-based; conditions: in vivo, read-out: Vdss
HT-29 [20] = test: Potentiation of 60 mg/kg gemcitabine-induced anticancer activity in human HT-29 cells xenografted in po treated mouse assessed as increase in gammaH2AX by Western blot analysis; type: functional, organism-based
Procedure, shortened: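 HT-29 xenograft mice (n=4 per randomized group) got gemcitabine 60 mg/kg or saline. After 24 h they received an oral inhibitor dose in MCT (0.5% methylcellulose/0.2% Tween 80) or vehicle. Tumors were excised 16 h later, flash-frozen and lysed. Western blots (25 μg/lane) were probed for pS139 H2AX and total H2AX with IR-dye detection. The γH2AX:total ratio is expressed as fold-change from the gemcitabine-only group mean.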

[21] = AUC in Sprague-Dawley rat at 5 mg/kg, po suspension at pH 6.5; type: ADME, organism-based; conditions: in vivo
[22] = Oral bioavailability in cynomolgus monkey at 2 mg/kg suspension at pH 6.5; type: ADME, organism-based, Macaca fascicularis; conditions: in vivo
[23] = Volume of distribution at steady state in cynomolgus monkey at 1 mg/kg, iv solution at pH 4.5; type: ADME, organism-based, Macaca fascicularis; conditions: in vivo, read-out: Vdss
[24] = target: T1, Serine/threonine-protein kinase Chk1 (Homo sapiens, UniProt O14757); test: Inhibition of human recombinant Chk1 using biotinylated AKT substrate after 30 mins by Alphascreen biochemical assay
T1 sequence (O14757 whole entry): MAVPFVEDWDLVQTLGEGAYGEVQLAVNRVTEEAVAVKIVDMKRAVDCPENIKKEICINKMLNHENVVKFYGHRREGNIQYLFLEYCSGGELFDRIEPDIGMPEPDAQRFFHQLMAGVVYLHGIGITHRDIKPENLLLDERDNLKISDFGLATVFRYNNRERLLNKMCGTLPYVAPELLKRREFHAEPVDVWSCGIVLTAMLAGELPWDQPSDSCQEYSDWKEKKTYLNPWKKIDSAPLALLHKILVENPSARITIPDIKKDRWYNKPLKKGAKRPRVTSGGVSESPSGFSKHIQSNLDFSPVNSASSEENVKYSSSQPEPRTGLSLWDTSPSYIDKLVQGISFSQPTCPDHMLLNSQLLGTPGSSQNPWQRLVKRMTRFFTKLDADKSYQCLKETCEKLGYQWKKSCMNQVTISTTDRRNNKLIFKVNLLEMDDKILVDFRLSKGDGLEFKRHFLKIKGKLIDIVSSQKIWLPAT

[25] = target: T1, Serine/threonine-protein kinase Chk1; test: Inhibition of CHK1 in human HT29 cells assessed as phosphorylation of histone H3 after 24 hrs by checkpoint abrogation cellular assay; type: cell-based, HT-29
[26] = AUC in Beagle dog at 2 mg/kg, po suspension at pH 6.5; type: ADME, organism-based, Canis lupus familiaris; conditions: in vivo
[27] = Cmax in cynomolgus monkey at 2 mg/kg, po suspension at pH 6.5; type: ADME, organism-based, Macaca fascicularis; parameters: dose 2 mg/kg, route oral; conditions: in vivo
[28] = Cmax in Sprague-Dawley rat at 5 mg/kg, po suspension at pH 6.5; type: ADME, organism-based; parameters: dose 5 mg/kg, route oral; conditions: in vivo
HT-29 [29] = test: Potentiation of gemcitabine-induced anticancer activity in human HT-29 cells xenografted in NCr nude mouse assessed as reduction in tumor volume measured after four cycles with 60 mg/kg, ip gemcitabine at four day intervals at 50 mg/kg, po; type: functional; parameters: scale not given: the % may be the effect or the level left
Procedure, shortened: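 NCr nude mice, 8–12 weeks old, inoculated with 5×10^6 HT-29 cells in HEPES-buffered saline:Matrigel 50:50. Volume-matched cohorts formed at 125–250 mm³. Gemcitabine 60 mg/kg given i.p. in saline. Inhibitor given orally in 0.5% methylcellulose/0.2% Tween 80 suspension 24 h later. Four cycles at four-day intervals. Tumor volume monitored. %TGI by linear mixed-effect modeling; two-way ANOVA with Tukey test.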

[30] = Oral bioavailability in Beagle dog at 2 mg/kg suspension at pH 6.5; type: ADME, organism-based, Canis lupus familiaris; conditions: in vivo
Mus musculus [31] = test: (§4) AUC in CD1 mouse at 5 mg/kg, po suspension at pH 6.5; type: ADME, organism-based; conditions: mouse, in vivo, pH 6.5, 5 mg/kg
Acetylcholinesterase = Acetylcholinesterase (Homo sapiens, UniProt P22303); test: Inhibition of human acetylcholine esterase by horseradish peroxidase-coupled fluorescence assay
Sequence of Acetylcholinesterase (P22303 whole entry): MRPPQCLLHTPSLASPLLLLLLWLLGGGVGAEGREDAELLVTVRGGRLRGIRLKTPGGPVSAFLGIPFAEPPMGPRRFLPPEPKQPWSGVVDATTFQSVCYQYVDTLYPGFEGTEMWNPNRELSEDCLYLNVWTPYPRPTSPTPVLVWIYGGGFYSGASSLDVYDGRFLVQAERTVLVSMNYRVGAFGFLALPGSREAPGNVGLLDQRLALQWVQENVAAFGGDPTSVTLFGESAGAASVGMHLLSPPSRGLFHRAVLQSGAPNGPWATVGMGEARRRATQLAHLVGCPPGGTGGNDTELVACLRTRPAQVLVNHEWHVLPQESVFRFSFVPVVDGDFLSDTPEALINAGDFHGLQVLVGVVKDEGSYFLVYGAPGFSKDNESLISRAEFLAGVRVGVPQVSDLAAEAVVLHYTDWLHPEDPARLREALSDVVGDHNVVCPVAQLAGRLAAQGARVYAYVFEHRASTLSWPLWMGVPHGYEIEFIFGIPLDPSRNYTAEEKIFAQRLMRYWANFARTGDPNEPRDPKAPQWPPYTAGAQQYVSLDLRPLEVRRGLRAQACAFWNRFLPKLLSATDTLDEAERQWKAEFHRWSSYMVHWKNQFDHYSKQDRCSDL
Procedure, shortened: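 Human AChE at 0.006 U/ml, with 0.25 μM acetylcholine chloride, 0.06 U/ml choline oxidase, 0.05 U/ml horseradish peroxidase and 200 μM Amplex Red, in proprietary buffer with test compound. Incubated 30 min at 25 °C. Fluorescence read.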

[32] = Plasma protein binding in cynomolgus monkey; type: ADME, cell-free, Macaca fascicularis; conditions: read-out: PPB (converted)
HT-29 [33] = test: Potentiation of gemcitabine-induced anticancer activity in human HT-29 cells xenografted in po treated NCr nude mouse assessed as reduction in tumor volume measured after five cycles with 120 mg/kg, ip gemcitabine at five day intervals; type: functional, organism-based; procedure, shortened: as §1
[34] = Clearance in CD1 mouse at 1 mg/kg, iv solution at pH 4.5; type: ADME, organism-based; conditions: in vivo
[35] = as §3; type: ADME, organism-based; conditions: CD1, mouse, in vivo, 5 mg/kg, pH 6.5
Mus musculus [36] = test: Toxicity in human HT-29 cells xenografted in NCr nude mouse assessed as body weight change measured after five cycles with 120 mg/kg, ip gemcitabine at five day intervals at 50 mg/kg, po; type: organism-based; conditions: in vivo; procedure, shortened: as §1
[37] = as §4; type: ADME, organism-based; conditions: CD1, mouse, in vivo, 5 mg/kg, pH 6.5

Row | SMILES | clearance [1] | Vd [2] | clearance [3] | Vd [4] | clearance [5] | bioavailability [7] | AUC [8] | EC10 (HT-29 [9]) | fraction unbound [10] | GI50 (HT-29 [11]) | fraction unbound [12] | Cmax [14] | Cmax [15] | fraction unbound [16] | fold change (FC) (HT-29 [17]) | Vd [19] | Activity (HT-29 [20]) | AUC [21] | bioavailability [22] | Vd [23] | other results
1 | N#Cc1cc2c(cn1)[nH]c1ncc(-c3ccc(CN4CCC5(CC4)COC5)cc3)cc12 | 10.9 mL/min/kg | 7.33 L/kg | 30.8 mL/min/kg | 9.63 L/kg | 27.5 mL/min/kg | 116% | 0.91 µM·h | 16 nM | 0.025 | > 2500 nM | 0.052 | 191 nM | 200 nM | 0.038 | > 156 | 7.55 L/kg | Dose-dependent effect | 8.63 µM·h | 34% | 17.1 L/kg | Activity (Mus musculus [6]): Non-toxic; F (Mus musculus [13]): 48.5%; Activity (HT-29 [18]): Dose-dependent effect; IC50 [24]: 2.5 nM; EC50 [25]: 72.8 nM; AUC [26]: 3.51 µM·h; Cmax [27]: 86 nM; Cmax [28]: 1100 nM; Activity (HT-29 [29]): 111%; bioavailability [30]: 46.7%; AUC (Mus musculus [31]): 1.33 µM·h; IC50 (Acetylcholinesterase): 2420 nM; fraction unbound [32]: 0.049
2 | N#Cc1cc2c(cn1)[nH]c1ncc(-c3ccc(CN4CCCCC4)cc3)cc12 | 118 mL/min/kg | 6.57 L/kg | 45.8 mL/min/kg | 23.4 L/kg | 24.7 mL/min/kg | 67.4% | 0.869 µM·h | 10 nM | 0.047 | 8700 nM | 0.132 | 386 nM | 21 nM | 0.05 | 870 | 6.35 L/kg | Dose-dependent effect | 6.19 µM·h | 43.8% | 25.7 L/kg | Activity (HT-29 [33]): Dose-dependent effect; clearance [34]: 55.8 mL/min/kg; bioavailability [35]: 86.5%; Activity (Mus musculus [36]): Non-toxic; IC50 [24]: 1 nM; EC50 [25]: 53.2 nM; AUC [26]: 0.101 µM·h; Cmax [27]: 44 nM; Cmax [28]: 520 nM; bioavailability [30]: 13.1%; AUC [37]: 2.68 µM·h; IC50 (Acetylcholinesterase): 333 nM; fraction unbound [32]: 0.117
